Experimental data published in ChEMBL document CHEMBL1127679, “6H-pyrazolo[4,5,1-de]acridin-6-ones as a novel class of antitumor agents. Synthesis and biological activity” (J Med Chem, 1994).

Assays:
Mus musculus [1] = species on record: Mus musculus; experiment: %T/C value measured in antitumor activity using murine P388 leukemia cells; type: functional
Method in brief: (§1)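 Mice inoculated ip with P388 leukemia cells or the adriamycin-resistant subline P388/ADM. Drug activity expressed as T/C (%), i.e. mean survival days of the treated group over those of the control group, followed for 60 days. T/C >130% taken as significant. Optimal dose reported in mg/kg per injection.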

Mus musculus [2] = species on record: Mus musculus; experiment: %T/C value measured in antitumor activity using murine P388/ADM cells; type: functional; method in brief: as §1
Mus musculus [3] = experiment: Compound evaluated for optimal dose (mg/kg) per injection against murine P388 leukemia cells; type: functional; method in brief: as §1
Mus musculus [4] = species on record: Mus musculus; experiment: Compound evaluated for optimal dose per injection against adriamycin resistant murine cell line (P388/ADM cells); type: functional; method in brief: as §1
Nucleic Acid = experiment: Relative affinity for DNA binding; type: nucleic-acid assay
Mus musculus [5] = species on record: Mus musculus; experiment: %T/C value measured in antitumor activity using murine sarcoma 180 tumor cells; type: functional
Method in brief: (§2)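 Sarcoma 180 cells inoculated sc in mice. Drugs tested for antitumor activity, with the optimal dose given in mg/kg per injection. Activity expressed as treated versus control (T/C) value, and T/C <50% taken as effective.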

Mus musculus [6] = species on record: Mus musculus; experiment: Compound evaluated for optimal dose per injection against murine P388 leukemia cells; type: functional; method in brief: as §1
Mus musculus [7] = species on record: Mus musculus; experiment: Compound evaluated for optimal dose per injection against murine sarcoma 180 cells; type: functional; method in brief: as §2
Mus musculus [8] = species on record: Mus musculus; experiment: %T/C value measured in antitumor activity using murine P388/ADM cells.; type: functional; method in brief: as §1
Mus musculus [9] = species on record: Mus musculus; experiment: %T/C value measured in antitumor activity using murine sarcoma 180 cells; type: functional; method in brief: as §2

Question: With `NCCNc1ccc2c(CNCCCO)nn3c4cccc(O)c4c(=O)c1c23` as the compound, how does the T/C (Mus musculus [1]) read?
Answer: The T/C was greater than 181%.

Question: What about the T/C (Mus musculus [2]) of the same compound?
Answer: Its T/C is 146%.

Question: What about the Optimal dose (Mus musculus [3]) of the same compound?
Answer: The Optimal dose was 3.1 mg/kg.

Question: What about the Optimal dose (Mus musculus [4]) of the same compound?
Answer: The Optimal dose was 3.1 mg/kg.

Question: What about the IC50 (Nucleic Acid) of the same compound?
Answer: The IC50 was 140 nM.

Question: `CN(C)CCNCc1nn2c3ccccc3c(=O)c3c(NCCN(C)C)ccc1c32` was tested. Which IC50 (Nucleic Acid) did it give?
Answer: The IC50 was 260 nM.

Question: What does the source list for `COc1cccc2c1c(=O)c1c(NCCN)ccc3c(CNCCN)nn2c31`?
Answer: T/C (Mus musculus [1]): 139%; Optimal dose (Mus musculus [3]): 25 mg/kg; IC50 (Nucleic Acid): 180 nM

Question: `COc1cccc2c1c(=O)c1c(NCCN(C)C)ccc3c(CNCCN(C)C)nn2c31` was tested. Which IC50 (Nucleic Acid) did it give?
Answer: The IC50 was 160 nM.

Question: For `CN(C)CCNc1ccc2c(CNCCO)nn3c4cccc(O)c4c(=O)c1c23`, which T/C (Mus musculus [5]) is on record?
Answer: The T/C was 9%.

Question: What about the T/C (Mus musculus [1]) of the same compound?
Answer: Its T/C is greater than 261%.

Question: And the T/C (Mus musculus [2])?
Answer: The T/C was 144%.

Question: What about the Optimal dose (Mus musculus [4]) of the same compound?
Answer: The Optimal dose was 3.1 mg/kg.

Question: And the Optimal dose (Mus musculus [6])?
Answer: Its Optimal dose is 6.3 mg/kg.

Question: What about the IC50 (Nucleic Acid) of the same compound?
Answer: Its IC50 is 180 nM.

Question: And the Optimal dose (Mus musculus [7])?
Answer: Its Optimal dose is 3.1 mg/kg.

Question: Which T/C (Mus musculus [1]) does the source give for `O=c1c2c(O)cccc2n2nc(CNCCO)c3ccc(NCCCO)c1c32` here?
Answer: Its T/C is 152%.

Question: What about the T/C (Mus musculus [2]) of the same compound?
Answer: Its T/C is 123%.

Question: What about the Optimal dose (Mus musculus [3]) of the same compound?
Answer: The Optimal dose was 13 mg/kg.

Question: What about the Optimal dose (Mus musculus [4]) of the same compound?
Answer: The Optimal dose was 50 mg/kg.

Question: What about the IC50 (Nucleic Acid) of the same compound?
Answer: Its IC50 is 1050 nM.

Question: What does the source list for `NCCNc1ccc2c(CNCCCCO)nn3c4cccc(O)c4c(=O)c1c23`?
Answer: T/C (Mus musculus [1]): 146%; T/C (Mus musculus [2]): 126%; Optimal dose (Mus musculus [3]): 3.1 mg/kg; Optimal dose (Mus musculus [4]): 6.3 mg/kg; IC50 (Nucleic Acid): 170 nM

Question: `CCNCc1nn2c3cccc(O)c3c(=O)c3c(NCCN(C)C)ccc1c32` was tested. Which T/C (Mus musculus [1]) did it give?
Answer: Its T/C is 196%.

Question: What about the T/C (Mus musculus [2]) of the same compound?
Answer: The T/C was 126%.

Question: What about the Optimal dose (Mus musculus [4]) of the same compound?
Answer: Its Optimal dose is 3.1 mg/kg.

Question: What about the Optimal dose (Mus musculus [6]) of the same compound?
Answer: The Optimal dose was 3.1 mg/kg.

Question: What about the IC50 (Nucleic Acid) of the same compound?
Answer: Its IC50 is 110 nM.

Question: With `CN(C)CCNc1ccc2c(CN(CCO)CCO)nn3c4cccc(O)c4c(=O)c1c23` as the compound, how does the T/C (Mus musculus [5]) read?
Answer: The T/C was 42%.

Question: What about the T/C (Mus musculus [1]) of the same compound?
Answer: Its T/C is greater than 286%.

Question: And the T/C (Mus musculus [8])?
Answer: Its T/C is 134%.

Question: And the Optimal dose (Mus musculus [3])?
Answer: The Optimal dose was 25 mg/kg.

Question: And the Optimal dose (Mus musculus [4])?
Answer: The Optimal dose was 25 mg/kg.

Question: And the IC50 (Nucleic Acid)?
Answer: The IC50 was 420 nM.

Question: And the Optimal dose (Mus musculus [7])?
Answer: The Optimal dose was 13 mg/kg.

Question: With `O=c1c2c(O)cccc2n2nc(CNCCO)c3ccc(NCCNCCO)c1c32` as the compound, how does the T/C (Mus musculus [5]) read?
Answer: The T/C was 5%.

Question: And the T/C (Mus musculus [1])?
Answer: The T/C was greater than 208%.

Question: And the T/C (Mus musculus [2])?
Answer: Its T/C is 145%.

Question: And the Optimal dose (Mus musculus [3])?
Answer: The Optimal dose was 3.1 mg/kg.

Question: And the Optimal dose (Mus musculus [4])?
Answer: The Optimal dose was 6.3 mg/kg.

Question: And the IC50 (Nucleic Acid)?
Answer: The IC50 was 140 nM.

Question: And the Optimal dose (Mus musculus [7])?
Answer: The Optimal dose was 12 mg/kg.

Question: How did the T/C (Mus musculus [9]) turn out when `NCCCNc1ccc2c(CN3CCOCC3)nn3c4cccc(O)c4c(=O)c1c23` was run?
Answer: Its T/C is 33%.

Question: And the T/C (Mus musculus [1])?
Answer: The T/C was greater than 278%.

Question: What about the T/C (Mus musculus [8]) of the same compound?
Answer: The T/C was 115%.

Question: What about the Optimal dose (Mus musculus [3]) of the same compound?
Answer: Its Optimal dose is 13 mg/kg.

Question: What about the Optimal dose (Mus musculus [4]) of the same compound?
Answer: The Optimal dose was 13 mg/kg.

Question: And the IC50 (Nucleic Acid)?
Answer: Its IC50 is 890 nM.

Question: And the Optimal dose (Mus musculus [7])?
Answer: Its Optimal dose is 13 mg/kg.

Question: Which T/C (Mus musculus [5]) does the source give for `NCCNCc1nn2c3cccc(O)c3c(=O)c3c(NCCN)ccc1c32` here?
Answer: Its T/C is 12%.

Question: What about the T/C (Mus musculus [1]) of the same compound?
Answer: Its T/C is greater than 254%.

Question: What about the T/C (Mus musculus [2]) of the same compound?
Answer: Its T/C is 138%.

Question: What about the Optimal dose (Mus musculus [4]) of the same compound?
Answer: Its Optimal dose is 13 mg/kg.

Question: And the Optimal dose (Mus musculus [6])?
Answer: Its Optimal dose is 13 mg/kg.

Question: And the IC50 (Nucleic Acid)?
Answer: Its IC50 is 170 nM.

Question: And the Optimal dose (Mus musculus [7])?
Answer: The Optimal dose was 25 mg/kg.

Question: Which T/C (Mus musculus [1]) does the source give for `NCCCCNc1ccc2c(CNCCO)nn3c4cccc(O)c4c(=O)c1c23` here?
Answer: Its T/C is 161%.

Question: And the T/C (Mus musculus [2])?
Answer: The T/C was 112%.

Question: What about the Optimal dose (Mus musculus [4]) of the same compound?
Answer: Its Optimal dose is 50 mg/kg.

Question: And the Optimal dose (Mus musculus [6])?
Answer: Its Optimal dose is 25 mg/kg.

Question: What about the IC50 (Nucleic Acid) of the same compound?
Answer: The IC50 was 190 nM.

Question: `NCCNc1ccc2c(CNCCO)nn3c4cccc(O)c4c(=O)c1c23` was tested. Which T/C (Mus musculus [9]) did it give?
Answer: The T/C was 6%.

Question: And the T/C (Mus musculus [1])?
Answer: The T/C was greater than 222%.

Question: What about the T/C (Mus musculus [2]) of the same compound?
Answer: The T/C was 152%.

Question: And the Optimal dose (Mus musculus [4])?
Answer: The Optimal dose was 1.6 mg/kg.

Question: What about the Optimal dose (Mus musculus [6]) of the same compound?
Answer: The Optimal dose was 1.6 mg/kg.

Question: And the IC50 (Nucleic Acid)?
Answer: The IC50 was 140 nM.

Question: What about the Optimal dose (Mus musculus [7]) of the same compound?
Answer: Its Optimal dose is 6.3 mg/kg.

Question: With `CN(C)CCNCc1nn2c3cccc(O)c3c(=O)c3c(NCCN(C)C)ccc1c32` as the compound, how does the IC50 (Nucleic Acid) read?
Answer: The IC50 was 160 nM.

Question: Which T/C (Mus musculus [9]) does the source give for `COc1cccc2c1C(=O)c1c(O)c3c(c(O)c1C2=O)C[C@@](O)(C(=O)CO)C[C@@H]3O[C@H]1C[C@H](N)[C@H](O)[C@H](C)O1` [DOXORUBICIN] here?
Answer: The T/C was 31%.

Question: And the T/C (Mus musculus [1])?
Answer: Its T/C is greater than 254%.

Question: What about the T/C (Mus musculus [8]) of the same compound?
Answer: The T/C was 116%.

Question: What about the Optimal dose (Mus musculus [3]) of the same compound?
Answer: Its Optimal dose is 7.5 mg/kg.

Question: What about the Optimal dose (Mus musculus [4]) of the same compound?
Answer: The Optimal dose was 7.5 mg/kg.

Question: And the Optimal dose (Mus musculus [7])?
Answer: The Optimal dose was 7.5 mg/kg.

Question: How did the T/C (Mus musculus [5]) turn out when `NCCCNc1ccc2c(CNCCO)nn3c4cccc(O)c4c(=O)c1c23` was run?
Answer: Its T/C is 21%.

Question: And the T/C (Mus musculus [1])?
Answer: Its T/C is greater than 230%.

Question: And the T/C (Mus musculus [2])?
Answer: The T/C was 156%.

Question: And the Optimal dose (Mus musculus [4])?
Answer: Its Optimal dose is 6.3 mg/kg.

Question: What about the Optimal dose (Mus musculus [6]) of the same compound?
Answer: The Optimal dose was 13 mg/kg.

Question: And the IC50 (Nucleic Acid)?
Answer: The IC50 was 130 nM.

Question: And the Optimal dose (Mus musculus [7])?
Answer: The Optimal dose was 6 mg/kg.

Question: What does the source list for `NCCNCc1nn2c3ccccc3c(=O)c3c(NCCN)ccc1c32`?
Answer: T/C (Mus musculus [1]): 150%; Optimal dose (Mus musculus [6]): 38 mg/kg; IC50 (Nucleic Acid): 130 nM
